The values below come from ChEMBL document CHEMBL1138485, “Discovery of inducible nitric oxide synthase (iNOS) inhibitor development candidate KD7332, part 1: Identification of a novel, potent, and selective series of quinolinone iNOS dimerization inhibitors that are orally active in rodent pain models” (J Med Chem, 2009).

A value given as a limit tells only on which side of the number the result lay.

T2 sequence (P29475 whole entry): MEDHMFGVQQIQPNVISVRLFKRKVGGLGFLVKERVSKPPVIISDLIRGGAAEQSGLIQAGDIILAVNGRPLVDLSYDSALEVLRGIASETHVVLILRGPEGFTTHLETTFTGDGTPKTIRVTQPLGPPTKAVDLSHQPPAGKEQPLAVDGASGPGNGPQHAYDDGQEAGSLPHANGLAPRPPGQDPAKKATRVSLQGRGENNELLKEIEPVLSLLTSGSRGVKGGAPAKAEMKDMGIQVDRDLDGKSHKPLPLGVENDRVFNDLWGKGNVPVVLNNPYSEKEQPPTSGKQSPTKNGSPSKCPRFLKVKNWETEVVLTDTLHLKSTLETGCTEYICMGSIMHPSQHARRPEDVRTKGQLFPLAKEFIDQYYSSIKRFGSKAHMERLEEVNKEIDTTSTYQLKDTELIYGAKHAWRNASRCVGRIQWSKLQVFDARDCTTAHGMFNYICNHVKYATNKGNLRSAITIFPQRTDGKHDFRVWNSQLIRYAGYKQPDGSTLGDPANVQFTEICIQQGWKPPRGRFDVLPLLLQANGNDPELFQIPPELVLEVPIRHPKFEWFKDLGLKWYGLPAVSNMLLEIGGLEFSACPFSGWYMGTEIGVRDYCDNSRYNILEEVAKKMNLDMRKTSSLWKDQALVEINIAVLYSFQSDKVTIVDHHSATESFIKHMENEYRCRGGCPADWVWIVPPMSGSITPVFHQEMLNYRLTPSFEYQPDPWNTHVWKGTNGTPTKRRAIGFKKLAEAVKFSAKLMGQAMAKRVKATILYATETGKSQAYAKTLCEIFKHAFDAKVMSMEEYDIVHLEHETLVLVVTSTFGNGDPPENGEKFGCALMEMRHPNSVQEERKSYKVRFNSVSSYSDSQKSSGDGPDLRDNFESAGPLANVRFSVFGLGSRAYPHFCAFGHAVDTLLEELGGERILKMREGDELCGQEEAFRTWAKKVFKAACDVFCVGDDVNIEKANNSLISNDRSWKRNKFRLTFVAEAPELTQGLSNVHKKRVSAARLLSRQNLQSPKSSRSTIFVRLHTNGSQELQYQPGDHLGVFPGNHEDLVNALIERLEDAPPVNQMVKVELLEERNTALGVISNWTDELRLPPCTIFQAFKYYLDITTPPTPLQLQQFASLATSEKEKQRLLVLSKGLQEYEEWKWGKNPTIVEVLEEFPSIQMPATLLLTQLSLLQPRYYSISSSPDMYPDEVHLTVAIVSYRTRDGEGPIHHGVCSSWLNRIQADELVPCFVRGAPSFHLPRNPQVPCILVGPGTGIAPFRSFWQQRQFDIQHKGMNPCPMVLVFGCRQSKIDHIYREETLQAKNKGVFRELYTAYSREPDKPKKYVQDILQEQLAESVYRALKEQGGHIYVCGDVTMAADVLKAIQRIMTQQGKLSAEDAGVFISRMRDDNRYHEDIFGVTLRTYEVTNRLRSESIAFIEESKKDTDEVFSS
Chain of Nitric oxide synthase, inducible (P35228 whole entry): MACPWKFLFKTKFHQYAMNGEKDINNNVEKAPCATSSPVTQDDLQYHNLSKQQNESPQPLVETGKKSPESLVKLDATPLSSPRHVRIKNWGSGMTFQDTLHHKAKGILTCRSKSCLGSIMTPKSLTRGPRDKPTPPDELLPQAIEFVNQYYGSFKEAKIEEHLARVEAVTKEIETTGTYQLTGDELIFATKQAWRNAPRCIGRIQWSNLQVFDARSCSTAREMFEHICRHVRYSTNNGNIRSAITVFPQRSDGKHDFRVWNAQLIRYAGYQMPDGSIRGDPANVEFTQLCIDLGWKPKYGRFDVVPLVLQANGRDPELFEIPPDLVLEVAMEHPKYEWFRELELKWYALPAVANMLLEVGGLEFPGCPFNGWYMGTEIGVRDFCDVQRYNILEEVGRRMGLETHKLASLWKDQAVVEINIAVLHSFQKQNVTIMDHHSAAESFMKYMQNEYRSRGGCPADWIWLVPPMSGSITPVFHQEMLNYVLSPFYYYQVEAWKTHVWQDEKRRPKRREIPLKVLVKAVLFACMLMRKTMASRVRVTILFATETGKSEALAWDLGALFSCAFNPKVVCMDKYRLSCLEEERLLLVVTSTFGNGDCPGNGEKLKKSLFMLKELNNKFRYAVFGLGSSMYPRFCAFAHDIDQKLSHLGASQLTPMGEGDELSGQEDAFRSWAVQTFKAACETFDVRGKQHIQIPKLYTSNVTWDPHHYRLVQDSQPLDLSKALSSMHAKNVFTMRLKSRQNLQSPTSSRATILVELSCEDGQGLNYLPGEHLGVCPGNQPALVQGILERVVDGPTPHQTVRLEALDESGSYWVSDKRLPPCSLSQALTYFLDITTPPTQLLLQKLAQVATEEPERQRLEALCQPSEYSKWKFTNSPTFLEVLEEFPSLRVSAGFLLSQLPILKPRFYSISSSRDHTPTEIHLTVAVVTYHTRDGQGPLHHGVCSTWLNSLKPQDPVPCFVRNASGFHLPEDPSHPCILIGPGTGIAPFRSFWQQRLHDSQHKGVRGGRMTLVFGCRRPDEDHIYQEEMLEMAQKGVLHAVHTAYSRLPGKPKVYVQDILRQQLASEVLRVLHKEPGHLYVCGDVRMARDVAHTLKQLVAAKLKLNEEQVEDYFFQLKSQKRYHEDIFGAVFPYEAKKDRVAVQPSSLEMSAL

One test concerns the target Nitric oxide synthase, inducible (Homo sapiens, UniProt P35228). Nature of the test: Inhibition of human iNOS expressed in HEK293 cells assessed as NO production by transient transfection assay. The format is cell-based. The essentials:
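HEK293 cells grown to ~70% confluence in DMEM/10% FBS with pen/strep. Cells transiently transfected with 10 µg human or murine iNOS plasmid (Fugene 6), 4 h at 37 °C, 10% CO2. Trypsinized, plated at 5 × 10⁵ cells/mL and dosed at once; 1400W 100 µM final as positive control. After 18 h, NO read as DAN fluorescence (10 µg/mL, 20 min RT, then NaOH). EC50 from 3 runs, 10-point curves, n = 8/point.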
Regarding `Cc1ncsc1C(=O)N(Cc1cc(=O)[nH]c2cccc(F)c12)c1cccc(Cl)c1`, the EC50 was 500 nM.

For the compound `Cc1ncsc1C(=O)N(Cc1cc(=O)oc2c(F)cccc12)c1cccc(Cl)c1`, the EC50 was found to be 2000 nM.

Turning to `Cc1cccnc1C(=O)N(Cc1cc(=O)[nH]c2c(F)cccc12)c1cccc(Cl)c1`, the EC50 worked out at 420 nM.

Take `Cc1cnccc1C(=O)N(Cc1cc(=O)[nH]c2c(F)cccc12)c1cccc(Cl)c1`: the EC50 was determined as 89 nM.

As to `O=C(C1CCCC1)N(Cc1cc(=O)[nH]c2c(F)cccc12)c1cccc(Cl)c1`, the EC50 was determined as 770 nM.

Turning to `Cc1ncsc1C(=O)N(Cc1cncc2c(F)cccc12)c1cccc(Cl)c1`, the EC50 was determined as 760 nM.

`O=C(c1ccco1)N(Cc1cc(=O)[nH]c2c(F)cccc12)c1ccccc1`: the EC50 was found to be 1100 nM.

Consider `Cc1ncsc1C(=O)N(Cc1cc(=O)[nH]c2c(F)cccc12)c1ccccc1`, for which the EC50 was 200 nM.

In the case of `Cc1ncsc1C(=O)N(Cc1cc(=O)[nH]c2ccccc12)c1ccccc1`, the EC50 came out at 500 nM.

Take `Cc1ncsc1C(=O)N(Cc1cc(=O)[nH]c2c(Cl)cccc12)c1cccc(Cl)c1`: the EC50 amounted to 1300 nM.

Consider `Cc1ncccc1C(=O)N(Cc1cc(=O)[nH]c2c(F)cccc12)c1cccc(Cl)c1`, for which the EC50 was determined as 350 nM.

On to `Cc1ncsc1C(=O)N(Cc1cc(=O)[nH]c2c1CCCC2)c1cccc(Cl)c1`, for which the EC50 turned out to be 1140 nM.

In the case of `Cc1ncsc1C(=O)N(Cc1cc(=O)[nH]c2c(F)cccc12)c1ccccc1Cl`, the EC50 stood at 13000 nM.

Another test has as its target T1, Nitric oxide synthase 3 (Homo sapiens, UniProt P29474).
T1 sequence (P29474 whole entry): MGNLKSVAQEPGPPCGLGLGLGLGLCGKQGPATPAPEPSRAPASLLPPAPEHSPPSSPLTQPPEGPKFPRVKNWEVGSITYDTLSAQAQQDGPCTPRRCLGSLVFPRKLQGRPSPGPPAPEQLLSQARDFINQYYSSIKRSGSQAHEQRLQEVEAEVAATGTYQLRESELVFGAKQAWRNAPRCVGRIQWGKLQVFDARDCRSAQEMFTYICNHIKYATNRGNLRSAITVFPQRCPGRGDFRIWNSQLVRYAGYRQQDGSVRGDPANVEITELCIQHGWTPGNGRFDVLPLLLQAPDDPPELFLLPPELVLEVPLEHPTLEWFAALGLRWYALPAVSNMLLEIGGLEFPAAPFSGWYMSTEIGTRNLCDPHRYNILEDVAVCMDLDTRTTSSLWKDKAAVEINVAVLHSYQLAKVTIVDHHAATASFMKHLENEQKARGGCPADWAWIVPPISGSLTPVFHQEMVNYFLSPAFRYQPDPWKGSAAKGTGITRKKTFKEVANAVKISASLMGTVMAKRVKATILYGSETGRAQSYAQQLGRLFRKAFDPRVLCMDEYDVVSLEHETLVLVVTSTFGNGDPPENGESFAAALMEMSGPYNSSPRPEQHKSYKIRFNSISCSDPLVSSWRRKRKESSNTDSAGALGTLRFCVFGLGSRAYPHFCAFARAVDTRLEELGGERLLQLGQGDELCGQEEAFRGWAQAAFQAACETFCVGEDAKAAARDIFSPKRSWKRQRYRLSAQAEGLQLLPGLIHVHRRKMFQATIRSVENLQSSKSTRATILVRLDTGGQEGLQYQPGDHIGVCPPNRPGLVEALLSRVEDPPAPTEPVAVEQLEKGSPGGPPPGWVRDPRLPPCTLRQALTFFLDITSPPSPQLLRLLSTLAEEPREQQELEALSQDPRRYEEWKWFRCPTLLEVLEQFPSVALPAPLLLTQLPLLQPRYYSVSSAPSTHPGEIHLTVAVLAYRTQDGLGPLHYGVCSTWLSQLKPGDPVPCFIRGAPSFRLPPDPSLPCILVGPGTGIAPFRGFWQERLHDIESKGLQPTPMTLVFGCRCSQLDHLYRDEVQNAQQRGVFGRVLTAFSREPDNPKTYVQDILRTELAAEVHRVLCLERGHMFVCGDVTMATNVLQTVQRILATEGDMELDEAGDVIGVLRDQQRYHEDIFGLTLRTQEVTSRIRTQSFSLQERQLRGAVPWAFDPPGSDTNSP
Nature of the test: Inhibition of human eNOS expressed in HEK293 cells assessed as NO production by transient transfection assay. It is filed as cell-based. In short, it runs like this: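 HEK293 cells grown to ~70% confluence in DMEM/10% FBS with pen/strep, transfected with 15 µg human eNOS plasmid plus Fugene 6 (3:1 µL:µg), 4 h at 37 °C, 10% CO2. Cells replated at 5 × 10⁵/mL, compound added at once, 24 h incubation, then A23187 (83 nM final). After 18 h, NO read by DAN fluorescence.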
With `Cc1ncsc1C(=O)N(Cc1cc(=O)[nH]c2cccc(F)c12)c1cccc(Cl)c1`, the EC50 was > 100000 nM.

Turning to `Cc1cccnc1C(=O)N(Cc1cc(=O)[nH]c2c(F)cccc12)c1cccc(Cl)c1`, the EC50 was > 100000 nM.

For the compound `Cc1cnccc1C(=O)N(Cc1cc(=O)[nH]c2c(F)cccc12)c1cccc(Cl)c1`, the EC50 was found to be 13000 nM.

Regarding `O=C(C1CCCC1)N(Cc1cc(=O)[nH]c2c(F)cccc12)c1cccc(Cl)c1`, the concentration giving a half-maximal response (EC50) is > 100000 nM.

For the compound `O=C(c1ccco1)N(Cc1cc(=O)[nH]c2c(F)cccc12)c1ccccc1`, the EC50 was > 100000 nM.

In the case of `Cc1ncsc1C(=O)N(Cc1cc(=O)[nH]c2c(F)cccc12)c1ccccc1`, the EC50 was > 100000 nM.

`Cc1ncsc1C(=O)N(Cc1cc(=O)[nH]c2ccccc12)c1ccccc1`: the concentration giving a half-maximal response (EC50) was > 100000 nM.

In the case of `Cc1ncsc1C(=O)N(Cc1cc(=O)[nH]c2c(Cl)cccc12)c1cccc(Cl)c1`, the EC50 is > 100000 nM.

As for `Cc1ncccc1C(=O)N(Cc1cc(=O)[nH]c2c(F)cccc12)c1cccc(Cl)c1`, the EC50 is > 100000 nM.

Regarding `Cc1ncsc1C(=O)N(Cc1cc(=O)[nH]c2c(F)cccc12)c1ccccc1Cl`, the EC50 was > 100000 nM.

Another test has as its target T2, Nitric oxide synthase 1 (Homo sapiens, UniProt P29475). As to the kind of experiment: Inhibition of human nNOS expressed in HEK293 cells assessed as NO production by transient transfection assay. The format is cell-based.
`Cc1ncsc1C(=O)N(Cc1cc(=O)[nH]c2cccc(F)c12)c1cccc(Cl)c1`: the EC50 was > 10000 nM.

As to `Cc1cccnc1C(=O)N(Cc1cc(=O)[nH]c2c(F)cccc12)c1cccc(Cl)c1`, the concentration giving a half-maximal response (EC50) amounted to 4100 nM.

`Cc1cnccc1C(=O)N(Cc1cc(=O)[nH]c2c(F)cccc12)c1cccc(Cl)c1`: the EC50 is 2100 nM.

Consider `O=C(C1CCCC1)N(Cc1cc(=O)[nH]c2c(F)cccc12)c1cccc(Cl)c1`, for which the EC50 was determined as 10300 nM.

With `O=C(c1ccco1)N(Cc1cc(=O)[nH]c2c(F)cccc12)c1ccccc1`, the EC50 was > 10000 nM.

As for `Cc1ncsc1C(=O)N(Cc1cc(=O)[nH]c2c(F)cccc12)c1ccccc1`, the EC50 was > 10000 nM.

Turning to `Cc1ncsc1C(=O)N(Cc1cc(=O)[nH]c2ccccc12)c1ccccc1`, the EC50 is > 10000 nM.

Regarding `Cc1ncsc1C(=O)N(Cc1cc(=O)[nH]c2c(Cl)cccc12)c1cccc(Cl)c1`, the EC50 is > 10000 nM.

As for `Cc1ncccc1C(=O)N(Cc1cc(=O)[nH]c2c(F)cccc12)c1cccc(Cl)c1`, the EC50 came to 7900 nM.

In the case of `Cc1ncsc1C(=O)N(Cc1cc(=O)[nH]c2c(F)cccc12)c1ccccc1Cl`, the EC50 is > 10000 nM.

The next test deals with T3, Nitric oxide synthase 3 (Homo sapiens) (UniProt P29474).
T3 sequence (whole entry): T1 sequence (P29474 whole entry)
Nature of the test: Inhibition of human eNOS expressed in HEK293 cells assessed as NO production at 100 uM by transient transfection assay relative to BBS-4. The format is cell-based. The essentials:
(§1)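 HEK293 cells transiently transfected with human eNOS (15 µg plasmid) or nNOS (10 µg plasmid), Fugene 6 at 3:1 µL:µg, 4 h at 37 °C, 10% CO2. Plated at 5 × 10⁵ cells/mL with compound; SEITU 100 µM final as positive control. After 24 h, activated with A23187 (83 nM final, eNOS) or ionomycin (30 µM final, nNOS). After 18 h more, NO read by DAN fluorescence. Inhibition is relative to the maximal inhibition by the control dimerization inhibitor. 3 runs, 10-point curves, n = 3/point.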
In the case of `Cc1ncsc1C(=O)N(Cc1cc(=O)[nH]c2cccc(F)c12)c1cccc(Cl)c1`, the inhibition was < 50%.

As to `Cc1cccnc1C(=O)N(Cc1cc(=O)[nH]c2c(F)cccc12)c1cccc(Cl)c1`, the inhibition is < 50%.

`O=C(C1CCCC1)N(Cc1cc(=O)[nH]c2c(F)cccc12)c1cccc(Cl)c1`: the inhibition was < 50%.

On to `O=C(c1ccco1)N(Cc1cc(=O)[nH]c2c(F)cccc12)c1ccccc1`, for which the inhibition is < 50%.

In the case of `Cc1ncsc1C(=O)N(Cc1cc(=O)[nH]c2c(F)cccc12)c1ccccc1`, the inhibition is < 50%.

In the case of `Cc1ncsc1C(=O)N(Cc1cc(=O)[nH]c2ccccc12)c1ccccc1`, the inhibition was < 50%.

`Cc1ncsc1C(=O)N(Cc1cc(=O)[nH]c2c(Cl)cccc12)c1cccc(Cl)c1`: the inhibition was < 50%.

On to `Cc1ncccc1C(=O)N(Cc1cc(=O)[nH]c2c(F)cccc12)c1cccc(Cl)c1`, for which the inhibition was < 50%.

Turning to `Cc1ncsc1C(=O)N(Cc1cc(=O)[nH]c2c(F)cccc12)c1ccccc1Cl`, the inhibition was < 50%.

The target of another test is T2, Nitric oxide synthase 1. As to the kind of experiment: Inhibition of human nNOS expressed in HEK293 cells assessed as NO production at 10 uM by transient transfection assay relative to BBS-4. The format is cell-based. In short, it runs like this: as §1
For the compound `Cc1ncsc1C(=O)N(Cc1cc(=O)[nH]c2cccc(F)c12)c1cccc(Cl)c1`, the inhibition was < 50%.

On to `O=C(c1ccco1)N(Cc1cc(=O)[nH]c2c(F)cccc12)c1ccccc1`, for which the inhibition was < 50%.

With `Cc1ncsc1C(=O)N(Cc1cc(=O)[nH]c2c(F)cccc12)c1ccccc1`, the inhibition is < 50%.

Consider `Cc1ncsc1C(=O)N(Cc1cc(=O)[nH]c2ccccc12)c1ccccc1`, for which the inhibition is < 50%.

Regarding `Cc1ncsc1C(=O)N(Cc1cc(=O)[nH]c2c(Cl)cccc12)c1cccc(Cl)c1`, the inhibition is < 50%.

With `Cc1ncsc1C(=O)N(Cc1cc(=O)[nH]c2c(F)cccc12)c1ccccc1Cl`, the inhibition is < 50%.
